Data on 3 molecules can be found in ChEMBL document CHEMBL3352796, “Enantioselective Synthesis and Profiling of Two Novel Diazabicyclooctanone β-Lactamase Inhibitors” (ACS Med Chem Lett, 2014).

The nature of data set [1]: Hydrolytic solution stability in pH 7.4 aqueous phosphate buffer at 70 degC by HPLC-UV method. Type of data set: physicochemical. The procedure, abridged:
(§1)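 Compound held in aqueous phosphate buffer, pH 7.4, at 37 °C or 70 °C. Hydrolytic stability is reported as half-life in hours.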

For data set [2], the system named is Klebsiella pneumoniae. The data set can be described thus: Inhibition of Klebsiella pneumoniae CTX-M-15 pre-incubated with enzyme for 5 mins before nitrocefin substrate addition by colorimetric assay.
Data set [3] is described as follows: Inhibition of Enterobacter cloacae KPC-2 pre-incubated with enzyme for 5 mins before nitrocefin substrate addition by colorimetric assay.
Data set [4] can be described thus: Inhibition of Pseudomonas aeruginosa AmpC pre-incubated with enzyme for 5 mins before nitrocefin substrate addition by colorimetric assay.
The test system of data set [5] is Klebsiella pneumoniae. The data set can be described thus: Inhibition of Klebsiella pneumoniae OXA-48 pre-incubated with enzyme for 5 mins before nitrocefin substrate addition by colorimetric assay.
A short description of data set [6]: Hydrolytic solution stability in pH 7.4 aqueous phosphate buffer at 37 degC by HPLC-UV method. The format is physicochemical. The procedure, abridged: as §1

Usually half-life stands for the time needed for the level to fall by half in the phase considered. Lower therefore signals fast loss. Broadly, the IC50 is the concentration that gives 50% inhibition. A high value points to a need for much substance. Molecule `NC(=O)[C@@H]1[C@H]2C[C@H]2[C@@H]2CN1C(=O)N2OS(=O)(=O)[O-].[Na+]` returned a half-life in data set [1] greater than 264 h. The IC50 in the data set with Klebsiella pneumoniae [2] was 0.48 µM; in data set [3], 6.7 µM; in data set [4] it was 2 µM; with Klebsiella pneumoniae [5], 28 µM.

For the molecule `NC(=O)[C@@H]1[C@@H]2C[C@@H]2[C@@H]2CN1C(=O)N2OS(=O)(=O)[O-].[Na+]`, the half-life in data set [6] was 112 h; in data set [1] it was 8.2 h. For the same molecule, the half-inhibitory concentration (IC50) in the data set on Klebsiella pneumoniae [2] came to 0.14 µM; in data set [3], 0.85 µM; in data set [4], 4.5 µM; with Klebsiella pneumoniae [5] it was 1.3 µM.

`C[C@]1(Cn2ccnn2)[C@H](C(=O)O)N2C(=O)C[C@H]2S1(=O)=O` [TAZOBACTAM] gave a half-life in data set [1] of 7.7 h. For the same molecule, the IC50 was less than 0.007 µM with Klebsiella pneumoniae [2], 39 µM in data set [3], 3.4 µM in data set [4] and 3.6 µM in the data set with Klebsiella pneumoniae [5].
